We go through 33 compounds from PubChem BioAssay AID588754 (Broad Institute, 2011).

One may read the AC50 as the concentration giving half of the maximal activity seen.

Calls of active or inactive are those of the source.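 How the source made its calls: active means fitted curve shows reduced dye-labelled HDL uptake, half-maximal concentration at most ten times top dose; inconclusive means flat curve with 30 to 70% inhibition, or unreliable fit; inactive means the rest.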

Chain of Scavenger receptor class B member 1 (Mus musculus) (Q61009 whole entry, looked up): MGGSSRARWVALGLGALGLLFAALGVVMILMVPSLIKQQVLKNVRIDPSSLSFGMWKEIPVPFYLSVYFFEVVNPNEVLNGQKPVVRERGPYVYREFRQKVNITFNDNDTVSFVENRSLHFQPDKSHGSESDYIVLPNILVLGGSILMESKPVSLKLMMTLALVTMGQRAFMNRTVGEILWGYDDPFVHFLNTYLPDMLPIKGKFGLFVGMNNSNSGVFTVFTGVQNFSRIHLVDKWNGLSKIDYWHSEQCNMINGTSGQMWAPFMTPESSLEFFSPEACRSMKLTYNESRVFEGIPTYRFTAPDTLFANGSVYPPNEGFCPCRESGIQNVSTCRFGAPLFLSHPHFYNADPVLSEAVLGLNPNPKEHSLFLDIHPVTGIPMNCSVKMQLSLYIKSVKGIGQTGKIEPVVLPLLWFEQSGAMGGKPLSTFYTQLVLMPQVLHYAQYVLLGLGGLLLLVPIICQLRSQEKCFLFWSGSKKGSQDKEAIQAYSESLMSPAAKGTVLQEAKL

The first test has as its target Scavenger receptor class B member 1 (Mus musculus) (UniProt Q61009). The test can be described thus: SR-BI-mediated DiI-HDL uptake inhibitors, dose response, ldlA[mSR-BI] CHO cells, powder samples, set 5 (AID 588754). As to conditions: DiI-HDL uptake fluorescence, 3 h. The gist of the method:
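Material: ldlA[mSR-BI] CHO cells expressing mouse SR-BI; buffer or medium: Ham's F12 with fatty acid-free BSA and HEPES; also added: DiI-labeled HDL at 10 µg/mL final; timing: 3 h at 37 °C; signal: bottom-read DiI fluorescence after washing, ex 550/em 595 nm; measure: HDL uptake fluorescence, decrease meaning inhibition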
In the case of `CCC(=O)n1ccc2cc(-c3csc(NC(=O)c4cc(OC)cc(OC)c4)n3)ccc21`, the AC50 is 89.3 nM.

As for `COCC(=O)N1CCc2cc(-c3csc(NC(=O)c4cc(OC)cc(OC)c4)n3)ccc21`, the AC50 is 2.81 nM. Still for that read-out and setting: the same measure for `CCC(=O)N1CCc2cc(-c3csc(NC(=O)c4cc(OC)c(OC)c(OC)c4)n3)ccc21`: 2.76 nM. As for `CCC(=O)N1CC(C)(C)c2cc(-c3csc(NC(=O)c4ccco4)n3)ccc21`, the AC50 is 20.3 nM. Regarding `COc1cc(OC)cc(C(=O)Nc2nc(-c3ccc4c(c3)CCN4C(=O)CN(C)C)cs2)c1`, the AC50 was 19.5 nM. Same read-out and setting: the same measure for `COc1ccc(-c2nnn(CC(=O)N(CC(=O)NC3CCCC3)C3CCCCC3)n2)cc1OC`: 36.5 nM; for `COc1cc(OC)cc(C(=O)Nc2nc(-c3ccc4c(c3)CCN4C(C)=O)cs2)c1`: 207 nM; for `C[C@H](C(=O)NC1CCCC1)N(C(=O)Cn1nnc(-c2ccc3c(c2)OCO3)n1)C1CCCCC1`: 18.9 nM.

Turning to `CCC(=O)N1CCc2cc(-c3csc(NC(=O)c4cc(OC)cc(OC)c4)n3)ccc21`, the AC50 was 42.6 nM. On the same count and under the same terms, the same measure for `C[C@@H]1CN([C@H](C)CO)C(=O)c2cc(NC(=O)Cc3cn(C)c4ccccc34)ccc2O[C@H]1CN(C)S(=O)(=O)c1ccc(Cl)cc1`: 5.98 nM. Same read-out and setting: the same measure for `Cc1ccc2oc(-c3cccc(NC(=O)c4cc(-n5cnnc5)ccc4Cl)c3)nc2c1`: 3620 nM. On the same count and under the same terms, the same measure for `CCC(=O)N1CCc2cc(-c3csc(NC(=O)c4cccc(OC(F)(F)F)c4)n3)ccc21`: 266 nM. Take `COc1ccc(-c2cc(CC(=O)N(C3CCCCC3)C(C)C(=O)NC3CCCC3)no2)cc1OC` (stereo not drawn): the AC50 is 29.4 nM. The same measure, in the same setting: the same measure for `C[C@@H](C(=O)NC1CCCC1)N(C(=O)Cn1nnc(-c2ccc3c(c2)OCO3)n1)C1CCCCC1`: 2270 nM. The same measure, in the same setting: under `CCC(=O)Nc1ccc(-c2csc(NC(=O)c3cccc(OC)c3)n2)cc1` stands 110 nM; under `COC(=O)N1CCc2cc(-c3csc(NC(=O)c4cc(OC)cc(OC)c4)n3)ccc21`, 39 nM; under `COc1cc(OC)cc(C(=O)Nc2nc(-c3ccc4c(c3)CCN4C(=O)OC(C)(C)C)cs2)c1`, 0.909 nM. Still for that read-out and setting: the same measure for `COc1ccc(-c2nnn(CC(=O)N(C3CCCCC3)C(C)C(=O)NC3CCCC3)n2)cc1OC` (stereo not drawn): 65.2 nM; for `COc1ccc(-c2nc(CC(=O)N(C3CCCCC3)C(C)C(=O)NC3CCCC3)co2)cc1OC` (stereo not drawn): 148 nM. With `COc1ccc(-c2nnn(CC(=O)N(CC(=O)N3CCCCC3)C3CCCCC3)n2)cc1OC`, the AC50 is 9200 nM.

As for `CCC(=O)N1CCc2cc(-c3csc(NC(=O)c4ccc(F)c(OC)c4)n3)ccc21`, the AC50 is 25.8 nM.

As to `CC(=O)N1CCc2cc(-c3nc(NC(=O)c4cccc(OC(F)(F)F)c4)sc3C)ccc21`, the AC50 is 26 nM. In the case of `O=C(CN(C(=O)Cn1nnc(-c2ccc3c(c2)OCO3)n1)C1CCCCC1)NC1CCCC1`, the AC50 is 60.2 nM. For the compound `O=C(Nc1nc(-c2ccc3c(c2)CCN3)cs1)c1ccco1`, the AC50 is 21.1 nM. Still for that read-out and setting: the same measure for `CCC(=O)N1CC(C)(C)c2cc(-c3csc(NC(=O)c4cc(OC)cc(OC)c4)n3)ccc21`: 10.3 nM; for `CCC(=O)N1CCc2cc(-c3csc(NCc4cc(OC)cc(OC)c4)n3)ccc21`: 372 nM.

Regarding `CCC(=O)N1CCc2cc(-c3csc(NC(=O)c4cc5ccccc5o4)n3)ccc21`, the AC50 is 256 nM. Still for that read-out and setting: under `COc1ccc(-c2nnn(CC(=O)N(CC(=O)N(C)C3CCCC3)C3CCCCC3)n2)cc1OC` stands 1610 nM. For `CCNC(=O)N1CCc2cc(-c3csc(NC(=O)c4cc(OC)cc(OC)c4)n3)ccc21`, the AC50 is 2.28 nM. Same read-out and setting: under `CCC(=O)N1CCc2cc(-c3csc(NC(=O)c4cccc(OC)c4)n3)ccc21` stands 35 nM; under `CCCCCCC1CCC/C1=N\NC(N)=S` (stereo not drawn), 16.6 nM.

Regarding `CC(C(=O)NC1CCCC1)N(C(=O)Cn1nnc(-c2ccc3c(c2)OCO3)n1)C1CCCCC1` (stereo not drawn), the AC50 was 49.9 nM.

Still in this test, the particulars now being: DiI-HDL uptake fluorescence, 3 h, at 35 µM (top of the series).
As for `COc1c(NC(=O)C(=O)c2ccc(OCCN3CCOCC3)c3ccccc23)cc(C(C)(C)C)cc1NS(C)(=O)=O`, the “activity change, negative = inhibition” value was “inactive”.
